In ChEMBL document CHEMBL1132203, “Synthesis and biological properties of novel pyridinioalkanoyl thiolesters (PATE) as anti-HIV-1 agents that target the viral nucleocapsid protein zinc fingers” (J Med Chem, 1999):

Key:
[1] = system: Human immunodeficiency virus 1; assay: Effective antiviral concentration against HIV-1 infected CEM-SS cells; format: functional, organism-based; details: Human immunodeficiency virus 1, CEM-SS
Outline: (§1)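 CEM-SS cells infected with HIV-1 RF at MOI 0.01, scored by XTT dye-reduction cytoprotection. EC50 is the concentration giving 50% protection of infected cells. IC50 is the concentration causing 50% cytotoxicity (growth inhibition). High test concentration 316 μM.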

[2] = system: Human immunodeficiency virus 1; assay: Antiviral activity against HIV-1 infected CEM-SS cells was determined in XTT cytoprotection assay; format: functional, organism-based; details: Human immunodeficiency virus 1, CEM-SS; outline: as §1
[3] = system: Human immunodeficiency virus 1; assay: Nucleocapsid p7 protein (NCp7) zinc finger domain reactivity was measured by Trp37 fluorescence assay expressed as the average decrease in relative fluorescence units over 30 min; format: functional
Outline: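 Recombinant HIV-1 NCp7 (pET3A construct expressed in E. coli BL21); intrinsic fluorescence of Trp37 in the C-terminal zinc finger monitored over 30 min after compound addition. Value is the mean fall in relative fluorescence units per minute across 30 min, taken as a readout of Zn ejection. Dithiane or DIBA-1 served as reference. Where glutathione pretreatment was used, 2 mM compound was held 2 h at 37 °C with 2–8 M excess reduced glutathione, then diluted 40-fold to 50 μM final compound.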

[4] = 50% Inhibitory activity against attachment; No inhibition at a highest dose of 100 uM
[5] = biological target: Human immunodeficiency virus type 1 reverse transcriptase (Human immunodeficiency virus 1, UniProt Q72547); assay: 50% Inhibitory activity against reverse transcriptase; No inhibition at a highest dose of 100 uM
Outline: (§2)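 Top test level 100 μM; IC50 is the concentration inhibiting 50% of the indicated activity, with reference inhibitors run as positive controls. Integrase uses recombinant HIV-1 integrase, scored on 3'-processing and strand transfer. Protease uses recombinant HIV-1 protease cleaving the peptide Ala-Ser-Glu-Asn-Try-Pro-Ile-Val-amide, read by HPLC. Reverse transcriptase uses recombinant HIV-1 RT on rAdT and rCdG template/primers.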

[6] = biological target: Human immunodeficiency virus type 1 integrase (Human immunodeficiency virus 1, UniProt Q7ZJM1); assay: 50% Inhibitory activity against Integrase; No inhibition at a highest dose of 100 uM; outline: as §2
[7] = 50% Inhibitory activity against fusion; No inhibition at a highest dose of 100 uM
[8] = biological target: Human immunodeficiency virus type 1 protease (Human immunodeficiency virus 1, UniProt Q72874); assay: 50% Inhibitory activity against protease; No inhibition at a highest dose of 100 uM; outline: as §2

Chain of Human immunodeficiency virus type 1 integrase (Q7ZJM1 whole entry, the tested form may be a part): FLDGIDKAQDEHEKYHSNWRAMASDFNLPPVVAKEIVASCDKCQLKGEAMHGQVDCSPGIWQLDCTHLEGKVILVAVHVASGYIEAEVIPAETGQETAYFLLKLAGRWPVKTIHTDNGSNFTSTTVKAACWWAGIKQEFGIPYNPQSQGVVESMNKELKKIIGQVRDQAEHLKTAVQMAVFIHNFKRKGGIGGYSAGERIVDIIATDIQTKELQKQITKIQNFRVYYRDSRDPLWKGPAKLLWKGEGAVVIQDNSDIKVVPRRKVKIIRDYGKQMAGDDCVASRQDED

Structure (SMILES) | EC50 [1] [µM] | IC50 [2] [µM] | Activity [3] [RFU min-1] | IC50 [4] | IC50 [5] | Zinc finger reactivity [3] [RFU min-1] | IC50 [6] | IC50 [7] | IC50 [8]
NS(=O)(=O)c1ccc(NC(=O)CNC(=O)c2ccccc2SSc2ccccc2C(=O)NCC(=O)Nc2ccc(S(N)(=O)=O)cc2)cc1 | 1.6 | 17.6 | 7.9 |  |  |  |  |  | 
O=C(CCCC[n+]1ccccc1)Sc1ccccc1C(=O)Nc1ccc(S(=O)(=O)c2ccc(NS(=O)(=O)Cc3ccccc3[N+](=O)[O-])cc2)cc1.[Br-] | 2.9 | > 316 | 0.86 |  |  |  |  |  | 
NS(=O)(=O)c1ccc(Cn2sc3ccccc3c2=O)cc1 | 13.8 | 53.7 | 2.7 |  |  |  |  |  | 
CC(=O)NS(=O)(=O)c1ccc(NC(=O)c2ccccc2SC(=O)CCCCC[n+]2ccccc2)cc1.[Br-] | 10.5 | 69.7 | 1.9 |  |  |  |  |  | 
O=C(CCCC[n+]1ccccc1)Sc1ccccc1C(=O)Nc1ccc(S(=O)(=O)c2ccc([N+](=O)[O-])cc2)cc1.[Br-] | 5.5 | > 316 |  | No inhibition | No inhibition | 4.1 | No inhibition |  | 
CC(=O)NS(=O)(=O)c1ccc(NC(=O)c2ccccc2SC(=O)CCCCBr)cc1 | 3.8 | 184 |  | No inhibition | No inhibition | 1.8 | No inhibition | No inhibition | No inhibition
CC(=O)NS(=O)(=O)c1ccc(NC(=O)c2ccccc2SC(=O)CCCC[n+]2ccccc2)cc1.[Br-] | 6.2 | > 316 |  | No inhibition | No inhibition | 3.6 | No inhibition |  | No inhibition
CC(=O)Nc1ccc(S(=O)(=O)Nc2ccc(S(=O)(=O)c3ccc(-n4sc5ccccc5c4=O)cc3)cc2)cc1 | 9.6 | 188 | 7.9 |  |  |  |  |  | 
CC(=O)NS(=O)(=O)c1ccc(NC(=O)c2ccccc2SC(=O)CCC[n+]2ccccc2)cc1.[Br-] | 10.1 | 175 | 2.2 |  |  |  |  |  | 
CC(=O)Nc1ccc(S(=O)(=O)c2ccc(NC(=O)c3ccccc3SSc3ccccc3C(=O)Nc3ccc(S(=O)(=O)c4ccc(NC(C)=O)cc4)cc3)cc2)cc1 | 1.5 | 160 | 5.9 |  |  |  |  |  | 
COc1ccc(C(=O)Sc2ccccc2C(=O)Nc2ccc(S(=O)(=O)NC(C)=O)cc2)cc1 | 2.8 | 43.7 | 3.5 |  |  |  |  |  | 
CC(=O)Nc1cccc(S(=O)(=O)c2cccc(NC(=O)c3ccccc3SC(=O)CCCC[n+]3ccccc3)c2)c1.[Br-] | 4.9 | 205 | 1.1 |  |  |  |  |  | 
NS(=O)(=O)c1ccc(CCn2sc3ccccc3c2=O)cc1 | 2 | 45.5 | 2.7 |  |  |  |  |  | 
O=C(Nc1ccc(S(=O)(=O)c2ccc(NC(=O)c3ccccc3SSc3ccccc3C(=O)Nc3ccc(S(=O)(=O)c4ccc(NC(=O)c5ccc([N+](=O)[O-])cc5)cc4)cc3)cc2)cc1)c1ccc([N+](=O)[O-])cc1 | 78 | > 316 | 2.9 |  |  |  |  |  | 
COc1ccc(C(=O)Nc2ccc(S(=O)(=O)c3ccc(NC(=O)c4ccccc4SSc4ccccc4C(=O)Nc4ccc(S(=O)(=O)c5ccc(NC(=O)c6ccc(OC)cc6)cc5)cc4)cc3)cc2)cc1 | 3.8 | 79.6 | 6.9 |  |  |  |  |  | 
Nc1ccc(S(=O)(=O)c2ccc(NC(=O)c3ccccc3SSc3ccccc3C(=O)Nc3ccc(S(=O)(=O)c4ccc(N)cc4)cc3)cc2)cc1 | 4.3 | > 316 | 3.3 |  |  |  |  |  | 
O=C(Nc1ccc(S(=O)(=O)c2ccc([N+](=O)[O-])cc2)cc1)c1ccccc1SSc1ccccc1C(=O)Nc1ccc(S(=O)(=O)c2ccc([N+](=O)[O-])cc2)cc1 | 12.2 | > 316 | 2.9 |  |  |  |  |  | 
CC(=O)NS(=O)(=O)c1ccc(NC(=O)c2ccccc2SC(=O)CCCC[n+]2cccc(Cl)c2)cc1.[Br-] | 54 | 264 | 0.2 |  |  |  |  |  | 
O=C(CCCCBr)Sc1ccccc1C(=O)Nc1ccc(S(=O)(=O)c2ccc([N+](=O)[O-])cc2)cc1 | 1.6 | 21.7 | 1 |  |  |  |  |  | 
Nc1cccc(S(=O)(=O)c2cccc(NC(=O)c3ccccc3SSc3ccccc3C(=O)Nc3cccc(S(=O)(=O)c4cccc(N)c4)c3)c2)c1 | 1 | 81.5 | 0.92 |  |  |  |  |  | 
CC(=O)Nc1cccc(S(=O)(=O)c2cccc(NC(=O)c3ccccc3SSc3ccccc3C(=O)Nc3cccc(S(=O)(=O)c4cccc(NC(C)=O)c4)c3)c2)c1 | 0.62 | 59.1 | 2 |  |  |  |  |  | 
CC(=O)NS(=O)(=O)c1ccc(NC(=O)c2cccc(NC(=O)CCCl)c2)cc1 | 38 | 103 | 3.9 |  |  |  |  |  | 
